Data on four compounds can be found in ChEMBL document CHEMBL1150425, “Parallel one-pot synthesis and structure-activity relationship study of symmetric formimidoester disulfides as a novel class of potent non-nucleoside HIV-1 reverse transcriptase inhibitors” (Bioorg Med Chem, 2008).

Active and inactive are the calls of the source. The calls are words filed in the database; no cut-off is given here. Where only a bound is given, the exact number is not on record here.

The nature of data set [1]: Selectivity index, ratio of CC50 for human MT4 cells to EC50 for HIV1 cells. The format is toxicity, cell-based. The note with it: read-out: Ratio CC50/EC50. In a few lines: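 Ratio of CC50 (mock-infected MT-4 viability, MTT) to EC50 (50% protection of MT-4 cells from HIV-1 cytopathogenicity, MTT), both taken from the same parallel cell-based run.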
For data set [2], the target named is Human immunodeficiency virus type 1 reverse transcriptase (Human immunodeficiency virus 1, UniProt Q72547). The data set is described as follows: Inhibition of HIV1 virion-associated reverse transcriptase.
Data set [3] is described as follows: Cytotoxicity against human MT4 cells by MTT method. It counts as cell-based. In a few lines: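 Mock-infected MT-4 cells, run in parallel with the antiviral test; CC50 = concentration reducing viability by 50%, read by MTT. Triplicate samples.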
The subject of data set [4] is Human immunodeficiency virus 1. The data set is described as follows: Antiviral activity against HIV1 with reverse transcriptase K103R mutation. The format is functional, organism-based. In a few lines:
(§1)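 MT-4 cells infected with the mutant HIV-1 strain; protection from virus-induced cytopathogenicity read by MTT. EC50 is the concentration (µM) giving 50% protection. Cytotoxicity was assayed in parallel on mock-infected MT-4 cells by MTT. Triplicate samples.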

Data set [5] deals with Human immunodeficiency virus 1. Description: Antiviral activity against HIV1 with reverse transcriptase Y181C mutation. It counts as functional, organism-based. In a few lines:
as §1

Data set [6] concerns Human immunodeficiency virus 1. Description: Antiviral activity against HIV1 in MT4 cells assessed as reduction of virus induced cytopathogenicity by MTT method. The format is functional, organism-based. The note with it: Human immunodeficiency virus 1, MT4. In outline:
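MT-4 cells infected with wild-type HIV-1; EC50 = concentration giving 50% protection of cells from virus-induced cytopathogenicity, viability read by MTT. Triplicate samples.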
A general note: Cytopathic effects are the visible damage that an infection or toxin causes in cultured cells.

Take `S=C(NCCc1ccccn1)Nc1ccc(Br)cn1` [TROVIRDINE]: the selectivity ratio in data set [1] turned out to be 3000. Moreover, inhibition in data set [2] was half-maximal at 1.06 µM (IC50).

Take `O=C1c2ccccc2C(=O)N1CCO/C(=N\c1ccc([N+](=O)[O-])cc1)SS/C(=N/c1ccc([N+](=O)[O-])cc1)OCCN1C(=O)c2ccccc2C1=O`: the CC50 in data set [3] is greater than 100 µM. The EC50 turned out to be 62 µM in data set [4], 57 µM in data set [5] and 0.07 µM in data set [6]. Also, the selectivity ratio in data set [1] was greater than 1430.

As to `Cc1cc(Br)ccc1/N=C(\OCCN1C(=O)c2ccccc2C1=O)SS/C(=N/c1ccc(Br)cc1C)OCCN1C(=O)c2ccccc2C1=O`, the CC50 in data set [3] is 80 µM. Also, the outcome in data set [4] was inactive. Also, the EC50 in data set [5] worked out at 35 µM; in data set [6] it was 1.8 µM. In data set [1], the selectivity ratio came out at 44.

Regarding `O=C1c2ccccc2C(=O)N1CCO/C(=N\c1ccc(Br)cc1)SS/C(=N/c1ccc(Br)cc1)OCCN1C(=O)c2ccccc2C1=O`, in data set [3], the CC50 was 42 µM. The selectivity ratio in data set [1] was found to be 4200. Besides, the EC50 in data set [6] is 0.01 µM. In data set [2], this compound gave an IC50 of 0.74 µM.

Broadly, the IC50 is the concentration that gives 50% inhibition. Read a low IC50 as higher potency. For orientation: CC50 means the concentration at which the toxic effect on the cells reaches its halfway point. A word on the EC50: it is the concentration needed to bring the measured effect to its halfway point.
